According to ChEMBL document CHEMBL3046951, “Volatile constituents from the leaves of Callicarpa japonica Thunb. and their antibacterial activities” (2004):

What was measured:
Format in all cases: functional
[1] = test system: Escherichia coli; experiment: Antimicrobial activity against Escherichia coli O157:H7 ATCC 43894 assessed as growth inhibition rate at 0.24 mg/l after 72 hr by spectrophotometry; conditions: O157:H7 ATCC 43894, 72 h, read-out: GI
[2] = test system: Salmonella typhimurium; experiment: Antimicrobial activity against Salmonella enterica subsp. enterica serovar Typhimurium ATCC 14028 assessed as growth inhibition rate at 0.03 mg/l after 72 hr by spectrophotometry; conditions: ATCC 14028, 72 h, read-out: GI
Summary of the method: (§1)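 Salmonella Typhimurium ATCC 14028 grown in nutrient broth at 30 °C, precultured 24 h, then subcultured 1:100 for 18 h before testing. Single volatile compounds (>95% pure) were added. OD was read every 24 h over 72 h in a Bioscreen C, with 10% Tween 80 as the comparison control.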

[3] = test system: Listeria monocytogenes; experiment: Antimicrobial activity against Listeria monocytogenes ATCC 19111 assessed as growth inhibition rate at 12 mg/l after 72 hr by spectrophotometry; conditions: ATCC 19111, 72 h, read-out: GI
Summary of the method: (§2)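 L. monocytogenes was grown at 30 °C in tryptic soy broth, subcultured for 18 h, and exposed to pure volatile compounds (>95% purity). Growth was followed by Bioscreen C optical density every 24 h for 72 h against a 10% Tween 80 control.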

[4] = test system: Vibrio parahaemolyticus; experiment: Antimicrobial activity against Vibrio parahaemolyticus ATCC 33844 assessed as growth inhibition rate at 0.03 mg/l after 72 hr by spectrophotometry; conditions: ATCC 33844, 72 h, read-out: GI
[5] = test system: Bacillus cereus; experiment: Antimicrobial activity against Bacillus cereus ATCC 11778 assessed as growth inhibition rate at 24 mg/l after 72 hr by spectrophotometry; conditions: ATCC 11778, 72 h, read-out: GI
Summary of the method: (§3)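 Pure volatile compounds (purity >95%; one at 90%) were tested against B. cereus ATCC 11778. The strain was grown at 30 °C in nutrient broth for 24 h, then subcultured for 18 h. Optical density was read in a Bioscreen C every 24 h for 72 h, with 10% Tween 80 as the control.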

[6] = test system: Salmonella typhimurium; experiment: Antimicrobial activity against Salmonella enterica subsp. enterica serovar Typhimurium ATCC 14028 assessed as growth inhibition rate at 0.24 mg/l after 72 hr by spectrophotometry; conditions: ATCC 14028, 72 h, read-out: GI; summary of the method: as §1
[7] = test system: Vibrio parahaemolyticus; experiment: Antimicrobial activity against Vibrio parahaemolyticus ATCC 33844 assessed as growth inhibition rate at 1.2 mg/l after 72 hr by spectrophotometry; conditions: ATCC 33844, 72 h, read-out: GI
Summary of the method: (§4)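 Authentic volatiles (>95% purity; 2,4-heptadienal 90%) tested against 18 h subcultures. Growth media: E. coli O157:H7 and S. aureus in tryptic soy broth at 37 °C; L. monocytogenes in tryptic soy broth at 30 °C; V. parahaemolyticus in tryptic soy broth + 3% NaCl at 37 °C; S. typhimurium in nutrient broth at 30 °C. Bioscreen C OD every 24 h for 72 h versus 10% Tween 80 control.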

[8] = test system: Salmonella typhimurium; experiment: Antimicrobial activity against Salmonella enterica subsp. enterica serovar Typhimurium ATCC 14028 assessed as growth inhibition rate at 1.2 mg/l after 72 hr by spectrophotometry; conditions: ATCC 14028, 72 h, read-out: GI; summary of the method: as §4
[9] = test system: Listeria monocytogenes; experiment: Antimicrobial activity against Listeria monocytogenes ATCC 19111 assessed as growth inhibition rate at 24 mg/l after 72 hr by spectrophotometry; conditions: ATCC 19111, 72 h, read-out: GI; summary of the method: as §2
[10] = test system: Staphylococcus aureus; experiment: Antimicrobial activity against Staphylococcus aureus ATCC 25923 assessed as growth inhibition rate at 2.4 mg/l after 72 hr by spectrophotometry; conditions: ATCC 25923, 72 h, read-out: GI
[11] = test system: Staphylococcus aureus; experiment: Antimicrobial activity against Staphylococcus aureus ATCC 25923 assessed as growth inhibition rate at 12 mg/l after 72 hr by spectrophotometry; conditions: ATCC 25923, 72 h, read-out: GI
[12] = test system: Salmonella typhimurium; experiment: Antimicrobial activity against Salmonella enterica subsp. enterica serovar Typhimurium ATCC 14028 assessed as growth inhibition rate at 2.4 mg/l after 72 hr by spectrophotometry; conditions: ATCC 14028, 72 h, read-out: GI; summary of the method: as §1
[13] = test system: Staphylococcus aureus; experiment: Antimicrobial activity against Staphylococcus aureus ATCC 25923 assessed as growth inhibition rate at 1.2 mg/l after 72 hr by spectrophotometry; conditions: ATCC 25923, 72 h, read-out: GI; summary of the method: as §4
[14] = test system: Staphylococcus aureus; experiment: Antimicrobial activity against Staphylococcus aureus ATCC 25923 assessed as growth inhibition rate at 0.03 mg/l after 72 hr by spectrophotometry; conditions: ATCC 25923, 72 h, read-out: GI
[15] = test system: Salmonella typhimurium; experiment: Antimicrobial activity against Salmonella enterica subsp. enterica serovar Typhimurium ATCC 14028 assessed as growth inhibition rate at 12 mg/l after 72 hr by spectrophotometry; conditions: ATCC 14028, 72 h, read-out: GI; summary of the method: as §1
[16] = test system: Bacillus cereus; experiment: Antimicrobial activity against Bacillus cereus ATCC 11778 assessed as growth inhibition rate at 0.03 mg/l after 72 hr by spectrophotometry; conditions: ATCC 11778, 72 h, read-out: GI; summary of the method: as §3
[17] = test system: Staphylococcus aureus; experiment: Antimicrobial activity against Staphylococcus aureus ATCC 25923 assessed as growth inhibition rate at 24 mg/l after 72 hr by spectrophotometry; conditions: ATCC 25923, 72 h, read-out: GI
[18] = test system: Vibrio parahaemolyticus; experiment: Antimicrobial activity against Vibrio parahaemolyticus ATCC 33844 assessed as growth inhibition rate at 0.24 mg/l after 72 hr by spectrophotometry; conditions: ATCC 33844, 72 h, read-out: GI
[19] = test system: Escherichia coli; experiment: Antimicrobial activity against Escherichia coli O157:H7 ATCC 43894 assessed as growth inhibition rate at 0.03 mg/l after 72 hr by spectrophotometry; conditions: O157:H7 ATCC 43894, 72 h, read-out: GI
[20] = test system: Escherichia coli; experiment: Antimicrobial activity against Escherichia coli O157:H7 ATCC 43894 assessed as growth inhibition rate at 2.4 mg/l after 72 hr by spectrophotometry; conditions: O157:H7 ATCC 43894, 72 h, read-out: GI
[21] = test system: Staphylococcus aureus; experiment: Antimicrobial activity against Staphylococcus aureus ATCC 25923 assessed as growth inhibition rate at 0.24 mg/l after 72 hr by spectrophotometry; conditions: ATCC 25923, 72 h, read-out: GI
[22] = test system: Bacillus cereus; experiment: Antimicrobial activity against Bacillus cereus ATCC 11778 assessed as growth inhibition rate at 1.2 mg/l after 72 hr by spectrophotometry; conditions: ATCC 11778, 72 h, read-out: GI
Summary of the method: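 Pure volatile compounds (>95% purity; 2,4-heptadienal 90%) identified in the leaf extract were tested against B. cereus ATCC 11778 in nutrient broth at 30 °C. The inoculum was grown 24 h, then subcultured (0.1 mL into 9.9 mL) for 18 h. Optical density was read in a Bioscreen C every 24 h for 72 h against a 10% Tween 80 control.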

[23] = test system: Escherichia coli; experiment: Antimicrobial activity against Escherichia coli O157:H7 ATCC 43894 assessed as growth inhibition rate at 24 mg/l after 72 hr by spectrophotometry; conditions: O157:H7 ATCC 43894, 72 h, read-out: GI
[24] = test system: Bacillus cereus; experiment: Antimicrobial activity against Bacillus cereus ATCC 11778 assessed as growth inhibition rate at 2.4 mg/l after 72 hr by spectrophotometry; conditions: ATCC 11778, 72 h, read-out: GI; summary of the method: as §3
[25] = test system: Escherichia coli; experiment: Antimicrobial activity against Escherichia coli O157:H7 ATCC 43894 assessed as growth inhibition rate at 1.2 mg/l after 72 hr by spectrophotometry; conditions: O157:H7 ATCC 43894, 72 h, read-out: GI
[26] = test system: Salmonella typhimurium; experiment: Antimicrobial activity against Salmonella enterica subsp. enterica serovar Typhimurium ATCC 14028 assessed as growth inhibition rate at 24 mg/l after 72 hr by spectrophotometry; conditions: ATCC 14028, 72 h, read-out: GI; summary of the method: as §1
[27] = test system: Bacillus cereus; experiment: Antimicrobial activity against Bacillus cereus ATCC 11778 assessed as growth inhibition rate at 0.24 mg/l after 72 hr by spectrophotometry; conditions: ATCC 11778, 72 h, read-out: GI; summary of the method: as §3
[28] = test system: Vibrio parahaemolyticus; experiment: Antimicrobial activity against Vibrio parahaemolyticus ATCC 33844 assessed as growth inhibition rate at 12 mg/l after 72 hr by spectrophotometry; conditions: ATCC 33844, 72 h, read-out: GI
[29] = test system: Escherichia coli; experiment: Antimicrobial activity against Escherichia coli O157:H7 ATCC 43894 assessed as growth inhibition rate at 12 mg/l after 72 hr by spectrophotometry; conditions: O157:H7 ATCC 43894, 72 h, read-out: GI
[30] = test system: Listeria monocytogenes; experiment: Antimicrobial activity against Listeria monocytogenes ATCC 19111 assessed as growth inhibition rate at 0.03 mg/l after 72 hr by spectrophotometry; conditions: ATCC 19111, 72 h, read-out: GI; summary of the method: as §2
[31] = test system: Bacillus cereus; experiment: Antimicrobial activity against Bacillus cereus ATCC 11778 assessed as growth inhibition rate at 12 mg/l after 72 hr by spectrophotometry; conditions: ATCC 11778, 72 h, read-out: GI; summary of the method: as §3
[32] = test system: Vibrio parahaemolyticus; experiment: Antimicrobial activity against Vibrio parahaemolyticus ATCC 33844 assessed as growth inhibition rate at 2.4 mg/l after 72 hr by spectrophotometry; conditions: ATCC 33844, 72 h, read-out: GI
[33] = test system: Listeria monocytogenes; experiment: Antimicrobial activity against Listeria monocytogenes ATCC 19111 assessed as growth inhibition rate at 1.2 mg/l after 72 hr by spectrophotometry; conditions: ATCC 19111, 72 h, read-out: GI; summary of the method: as §4
[34] = test system: Listeria monocytogenes; experiment: Antimicrobial activity against Listeria monocytogenes ATCC 19111 assessed as growth inhibition rate at 0.24 mg/l after 72 hr by spectrophotometry; conditions: ATCC 19111, 72 h, read-out: GI; summary of the method: as §2
[35] = test system: Listeria monocytogenes; experiment: Antimicrobial activity against Listeria monocytogenes ATCC 19111 assessed as growth inhibition rate at 2.4 mg/l after 72 hr by spectrophotometry; conditions: ATCC 19111, 72 h, read-out: GI; summary of the method: as §2
[36] = test system: Vibrio parahaemolyticus; experiment: Antimicrobial activity against Vibrio parahaemolyticus ATCC 33844 assessed as growth inhibition rate at 24 mg/l after 72 hr by spectrophotometry; conditions: ATCC 33844, 72 h, read-out: GI

Which results are given for C[C@@H]1CC[C@@H]2[C@@H]1[C@H]1[C@@H](CC[C@]2(C)O)C1(C)C [(-)-EPIGLOBULOL]?
inhibition of growth at 0.24 µg/mL [1]: 0.7%; inhibition of growth at 0.03 µg/mL [2]: 2.2%; inhibition of growth at 12 µg/mL [3]: 92%; inhibition of growth at 0.03 µg/mL [4]: 3.1%; inhibition of growth at 24 µg/mL [5]: 95.7%; inhibition of growth at 0.24 µg/mL [6]: 3.9%; inhibition of growth at 1.2 µg/mL [7]: 11.1%; inhibition of growth at 1.2 µg/mL [8]: 4.4%; inhibition of growth at 24 µg/mL [9]: 94.3%; inhibition of growth at 2.4 µg/mL [10]: 5.9%; inhibition of growth at 12 µg/mL [11]: 99.4%; inhibition of growth at 2.4 µg/mL [12]: 4.9%; inhibition of growth at 1.2 µg/mL [13]: 5.8%; inhibition of growth at 0.03 µg/mL [14]: 1.7%; inhibition of growth at 12 µg/mL [15]: 39.1%; inhibition of growth at 0.03 µg/mL [16]: 0.6%; inhibition of growth at 24 µg/mL [17]: 99.6%; inhibition of growth at 0.24 µg/mL [18]: 11.4%; inhibition of growth at 0.03 µg/mL [19]: 0.3%; inhibition of growth at 2.4 µg/mL [20]: 2.1%; inhibition of growth at 0.24 µg/mL [21]: 2.6%; inhibition of growth at 1.2 µg/mL [22]: 13.9%; inhibition of growth at 24 µg/mL [23]: 26.3%; inhibition of growth at 2.4 µg/mL [24]: 18.6%; inhibition of growth at 1.2 µg/mL [25]: 0.9%; inhibition of growth at 24 µg/mL [26]: 58.1%; inhibition of growth at 0.24 µg/mL [27]: 8.2%; inhibition of growth at 12 µg/mL [28]: 61.2%; inhibition of growth at 12 µg/mL [29]: 22.6%; inhibition of growth at 0.03 µg/mL [30]: 5.8%; inhibition of growth at 12 µg/mL [31]: 63.6%; inhibition of growth at 2.4 µg/mL [32]: 11.7%; inhibition of growth at 1.2 µg/mL [33]: 8.2%; inhibition of growth at 0.24 µg/mL [34]: 6.1%; inhibition of growth at 2.4 µg/mL [35]: 10.1%; inhibition of growth at 24 µg/mL [36]: 65.8%
